ChEMBL document CHEMBL5356993, “Novel pyrazolo[3,4-d]pyrimidine derivatives: design, synthesis, anticancer evaluation, VEGFR-2 inhibition, and antiangiogenic activity” (RSC Med Chem, 2023)

The compounds below were run on HCT-15 (assay: Antiproliferative activity against human HCT-15 cells assessed as cell growth inhibition at 10 uM incubated for 48 hrs by SRB assay relative to control). Settings: read-out: GI.
Format: functional

SMILES | inhibition of growth at 10 µM [%]
Cc1nc2c(cnn2-c2ccccc2)c(=O)n1-c1ccc(N2C(=O)c3ccccc3C2=O)cc1 | < 15
COc1ccc(/C=C/C(=O)c2ccc(-n3c(C)nc4c(cnn4-c4ccccc4)c3=O)cc2)cc1 | 46.5

The compounds below were run on UACC-62 (assay: Antiproliferative activity against human UACC-62 cells assessed as cell growth inhibition at 10 uM incubated for 48 hrs by SRB assay relative to control). Settings: read-out: GI.
Format: functional
Outline: (§1)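 Cells pre-incubated 24 h at 37°C, 5% CO2, then exposed to compound (DMSO stock diluted in medium with 50 µg/mL gentamicin) for 48 h. Adherent cells fixed with cold TCA (final 10%, 60 min, 4°C); suspension cells fixed with 16% TCA final. Stained with 0.4% SRB in 1% acetic acid for 10 min, dye solubilized in 10 mM Trizma base, absorbance read at 515 nm. Growth calculated against time-zero and untreated control plates.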

SMILES | inhibition of growth at 10 µM [%]
Cc1nc2c(cnn2-c2ccccc2)c(=O)n1-c1ccc(N2C(=O)c3ccccc3C2=O)cc1 | < 15
COc1ccc(/C=C/C(=O)c2ccc(-n3c(C)nc4c(cnn4-c4ccccc4)c3=O)cc2)cc1 | 50

The compounds below were run on OVCAR-4 (assay: Antiproliferative activity against human OVCAR-4 cells assessed as cell growth inhibition at 10 uM incubated for 48 hrs by SRB assay relative to control). Settings: read-out: GI.
Format: functional

SMILES | inhibition of growth at 10 µM [%]
Cc1nc2c(cnn2-c2ccccc2)c(=O)n1-c1ccc(N2C(=O)c3ccccc3C2=O)cc1 | < 15
COc1ccc(/C=C/C(=O)c2ccc(-n3c(C)nc4c(cnn4-c4ccccc4)c3=O)cc2)cc1 | 34.3

These compounds were tested on HCT-116 (assay: Antiproliferative activity against human HCT-116 cells assessed as cell growth inhibition at 10 uM incubated for 48 hrs by SRB assay relative to control). Settings: read-out: GI.
Format: functional

SMILES | inhibition of growth at 10 µM [%]
Cc1nc2c(cnn2-c2ccccc2)c(=O)n1-c1ccc(N2C(=O)c3ccccc3C2=O)cc1 | < 15
COc1ccc(/C=C/C(=O)c2ccc(-n3c(C)nc4c(cnn4-c4ccccc4)c3=O)cc2)cc1 | 90.3

Each compound was assayed on HL-60(TB) (assay: Antiproliferative activity against human HL-60(TB) cells assessed as cell growth inhibition at 10 uM incubated for 48 hrs by SRB assay relative to control). Settings: read-out: GI.
Format: functional
Outline: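 Cells were plated at […] cells/well and preincubated 24 h at 37°C, 5% CO2, with time-zero plates TCA-fixed. Compound was diluted from DMSO stock in medium with 50 µg/mL gentamicin, then exposed for 48 h. Settled suspension cells were fixed with 80% TCA (final 16%), stained with 0.4% SRB and solubilized in 10 mM Trizma, A515. Growth was taken relative to Tz and control.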

SMILES | inhibition of growth at 10 µM [%]
Cc1nc2c(cnn2-c2ccccc2)c(=O)n1-c1ccc(N2C(=O)c3ccccc3C2=O)cc1 | < 15
COc1ccc(/C=C/C(=O)c2ccc(-n3c(C)nc4c(cnn4-c4ccccc4)c3=O)cc2)cc1 | 55.3

These compounds were tested on 786-0 (assay: Antiproliferative activity against human 786-0 cells assessed as cell growth inhibition at 10 uM incubated for 48 hrs by SRB assay relative to control). Settings: read-out: GI.
Format: functional

SMILES | inhibition of growth at 10 µM [%]
Cc1nc2c(cnn2-c2ccccc2)c(=O)n1-c1ccc(N2C(=O)c3ccccc3C2=O)cc1 | < 15
COc1ccc(/C=C/C(=O)c2ccc(-n3c(C)nc4c(cnn4-c4ccccc4)c3=O)cc2)cc1 | 15.4

These compounds were tested on NCI-H23 (assay: Antiproliferative activity against human NCI-H23 cells assessed as cell growth inhibition at 10 uM incubated for 48 hrs by SRB assay relative to control). Settings: read-out: GI.
Format: functional

SMILES | inhibition of growth at 10 µM [%]
Cc1nc2c(cnn2-c2ccccc2)c(=O)n1-c1ccc(N2C(=O)c3ccccc3C2=O)cc1 | < 15
COc1ccc(/C=C/C(=O)c2ccc(-n3c(C)nc4c(cnn4-c4ccccc4)c3=O)cc2)cc1 | 27.6

Each compound was assayed on NCI-H460 (assay: Antiproliferative activity against human NCI-H460 cells assessed as cell growth inhibition at 10 uM incubated for 48 hrs by SRB assay relative to control). Settings: read-out: GI.
Format: functional

SMILES | inhibition of growth at 10 µM [%]
Cc1nc2c(cnn2-c2ccccc2)c(=O)n1-c1ccc(N2C(=O)c3ccccc3C2=O)cc1 | < 15
COc1ccc(/C=C/C(=O)c2ccc(-n3c(C)nc4c(cnn4-c4ccccc4)c3=O)cc2)cc1 | < 15

These compounds were tested on T47D (assay: Antiproliferative activity against human T47D cells assessed as cell growth inhibition at 10 uM incubated for 48 hrs by SRB assay relative to control). Settings: read-out: GI.
Format: functional
Outline: as §1

SMILES | inhibition of growth at 10 µM [%]
Cc1nc2c(cnn2-c2ccccc2)c(=O)n1-c1ccc(N2C(=O)c3ccccc3C2=O)cc1 | < 15
COc1ccc(/C=C/C(=O)c2ccc(-n3c(C)nc4c(cnn4-c4ccccc4)c3=O)cc2)cc1 | 65.3

The compounds below were run on SK-MEL-5 (assay: Antiproliferative activity against human SK-MEL-5 cells assessed as cell growth inhibition at 10 uM incubated for 48 hrs by SRB assay relative to control). Settings: read-out: GI.
Format: functional
Outline: (§2)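 Cells plated in 96-well plates at […] cells/well and preincubated 24 h at 37 °C, 5% CO2. Time-zero plates were TCA-fixed. Compound was diluted in medium with 50 µg/mL gentamicin and cells exposed for 48 h. Adherent cells fixed with 10% final TCA; suspension cells with 16% final TCA. Plates stained with 0.4% SRB in 1% acetic acid, dye solubilized in 10 mM Trizma, absorbance read at 515 nm. Percent growth calculated against time-zero and control.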

SMILES | inhibition of growth at 10 µM [%]
Cc1nc2c(cnn2-c2ccccc2)c(=O)n1-c1ccc(N2C(=O)c3ccccc3C2=O)cc1 | < 15
COc1ccc(/C=C/C(=O)c2ccc(-n3c(C)nc4c(cnn4-c4ccccc4)c3=O)cc2)cc1 | 72.3

What follows are compounds tested on SW-620 (assay: Antiproliferative activity against human SW620 cells assessed as cell growth inhibition at 10 uM incubated for 48 hrs by SRB assay relative to control). Settings: read-out: GI.
Format: functional
Outline: as §1

SMILES | inhibition of growth at 10 µM [%]
Cc1nc2c(cnn2-c2ccccc2)c(=O)n1-c1ccc(N2C(=O)c3ccccc3C2=O)cc1 | < 15
COc1ccc(/C=C/C(=O)c2ccc(-n3c(C)nc4c(cnn4-c4ccccc4)c3=O)cc2)cc1 | 24.9

Each compound was assayed on MDA-MB-435 (assay: Antiproliferative activity against human MDA-MB-435 cells assessed as cell growth inhibition at 10 uM incubated for 48 hrs by SRB assay relative to control). Settings: read-out: GI.
Format: functional

SMILES | inhibition of growth at 10 µM [%]
Cc1nc2c(cnn2-c2ccccc2)c(=O)n1-c1ccc(N2C(=O)c3ccccc3C2=O)cc1 | < 15
COc1ccc(/C=C/C(=O)c2ccc(-n3c(C)nc4c(cnn4-c4ccccc4)c3=O)cc2)cc1 | 88.8

What follows are compounds tested on LOX IMVI (assay: Antiproliferative activity against human LOX IMVI cells assessed as cell growth inhibition at 10 uM incubated for 48 hrs by SRB assay relative to control). Settings: read-out: GI.
Format: functional

SMILES | inhibition of growth at 10 µM [%]
Cc1nc2c(cnn2-c2ccccc2)c(=O)n1-c1ccc(N2C(=O)c3ccccc3C2=O)cc1 | < 15
COc1ccc(/C=C/C(=O)c2ccc(-n3c(C)nc4c(cnn4-c4ccccc4)c3=O)cc2)cc1 | 56

What follows are compounds tested on SF-539 (assay: Antiproliferative activity against human SF-539 cells assessed as cell growth inhibition at 10 uM incubated for 48 hrs by SRB assay relative to control). Settings: read-out: GI.
Format: functional
Outline: as §2

SMILES | inhibition of growth at 10 µM [%]
Cc1nc2c(cnn2-c2ccccc2)c(=O)n1-c1ccc(N2C(=O)c3ccccc3C2=O)cc1 | < 15
COc1ccc(/C=C/C(=O)c2ccc(-n3c(C)nc4c(cnn4-c4ccccc4)c3=O)cc2)cc1 | 22.4

What follows are compounds tested on CCRF-CEM (assay: Antiproliferative activity against human CCRF-CEM cells assessed as cell growth inhibition at 10 uM incubated for 48 hrs by SRB assay relative to control). Settings: read-out: GI.
Format: functional
Outline: as §2

SMILES | inhibition of growth at 10 µM [%]
Cc1nc2c(cnn2-c2ccccc2)c(=O)n1-c1ccc(N2C(=O)c3ccccc3C2=O)cc1 | < 15
COc1ccc(/C=C/C(=O)c2ccc(-n3c(C)nc4c(cnn4-c4ccccc4)c3=O)cc2)cc1 | 53.6

Each compound was assayed on M14 (assay: Antiproliferative activity against human M14 cells assessed as cell growth inhibition at 10 uM incubated for 48 hrs by SRB assay relative to control). Settings: read-out: GI.
Format: functional
Outline: as §2

SMILES | inhibition of growth at 10 µM [%]
Cc1nc2c(cnn2-c2ccccc2)c(=O)n1-c1ccc(N2C(=O)c3ccccc3C2=O)cc1 | < 15
COc1ccc(/C=C/C(=O)c2ccc(-n3c(C)nc4c(cnn4-c4ccccc4)c3=O)cc2)cc1 | 46.9

The compounds below were run on TK-10 (assay: Antiproliferative activity against human TK-10 cells assessed as cell growth inhibition at 10 uM incubated for 48 hrs by SRB assay relative to control). Settings: read-out: GI.
Format: functional
Outline: as §1

SMILES | inhibition of growth at 10 µM [%]
Cc1nc2c(cnn2-c2ccccc2)c(=O)n1-c1ccc(N2C(=O)c3ccccc3C2=O)cc1 | < 15
COc1ccc(/C=C/C(=O)c2ccc(-n3c(C)nc4c(cnn4-c4ccccc4)c3=O)cc2)cc1 | < 15

What follows are compounds tested on HCC 2998 (assay: Antiproliferative activity against human HCC 2998 cells assessed as cell growth inhibition at 10 uM incubated for 48 hrs by SRB assay relative to control). Settings: read-out: GI.
Format: functional

SMILES | inhibition of growth at 10 µM [%]
Cc1nc2c(cnn2-c2ccccc2)c(=O)n1-c1ccc(N2C(=O)c3ccccc3C2=O)cc1 | < 15
COc1ccc(/C=C/C(=O)c2ccc(-n3c(C)nc4c(cnn4-c4ccccc4)c3=O)cc2)cc1 | < 15

Each compound was assayed on NCI-H522 (assay: Antiproliferative activity against human NCI-H522 cells assessed as cell growth inhibition at 10 uM incubated for 48 hrs by SRB assay relative to control). Settings: read-out: GI.
Format: functional
Outline: as §2

SMILES | inhibition of growth at 10 µM [%]
Cc1nc2c(cnn2-c2ccccc2)c(=O)n1-c1ccc(N2C(=O)c3ccccc3C2=O)cc1 | < 15
COc1ccc(/C=C/C(=O)c2ccc(-n3c(C)nc4c(cnn4-c4ccccc4)c3=O)cc2)cc1 | 42.6

What follows are compounds tested on K562 (assay: Antiproliferative activity against human K562 cells assessed as cell growth inhibition at 10 uM incubated for 48 hrs by SRB assay relative to control). Settings: read-out: GI.
Format: functional

SMILES | inhibition of growth at 10 µM [%]
Cc1nc2c(cnn2-c2ccccc2)c(=O)n1-c1ccc(N2C(=O)c3ccccc3C2=O)cc1 | < 15
COc1ccc(/C=C/C(=O)c2ccc(-n3c(C)nc4c(cnn4-c4ccccc4)c3=O)cc2)cc1 | 87.6

These compounds were tested on EKVX (assay: Antiproliferative activity against human EKVX cells assessed as cell growth inhibition at 10 uM incubated for 48 hrs by SRB assay relative to control). Settings: read-out: GI.
Format: functional

SMILES | inhibition of growth at 10 µM [%]
Cc1nc2c(cnn2-c2ccccc2)c(=O)n1-c1ccc(N2C(=O)c3ccccc3C2=O)cc1 | < 15
COc1ccc(/C=C/C(=O)c2ccc(-n3c(C)nc4c(cnn4-c4ccccc4)c3=O)cc2)cc1 | 57.1

Each compound was assayed on HOP-62 (assay: Antiproliferative activity against human HOP-62 cells assessed as cell growth inhibition at 10 uM incubated for 48 hrs by SRB assay relative to control). Settings: read-out: GI.
Format: functional

SMILES | inhibition of growth at 10 µM [%]
Cc1nc2c(cnn2-c2ccccc2)c(=O)n1-c1ccc(N2C(=O)c3ccccc3C2=O)cc1 | < 15
COc1ccc(/C=C/C(=O)c2ccc(-n3c(C)nc4c(cnn4-c4ccccc4)c3=O)cc2)cc1 | 19.5

What follows are compounds tested on A498 (assay: Antiproliferative activity against human A498 cells assessed as cell growth inhibition at 10 uM incubated for 48 hrs by SRB assay relative to control). Settings: read-out: GI.
Format: functional
Outline: as §2

SMILES | inhibition of growth at 10 µM [%]
Cc1nc2c(cnn2-c2ccccc2)c(=O)n1-c1ccc(N2C(=O)c3ccccc3C2=O)cc1 | < 15
COc1ccc(/C=C/C(=O)c2ccc(-n3c(C)nc4c(cnn4-c4ccccc4)c3=O)cc2)cc1 | < 15
